One test deals with Ramos. Briefly: Cytotoxicity against human Ramos cells assessed as decrease in cell viability after 24 hrs by CellTiter-Glo assay. Type of test: functional, cell-based. Put shortly:
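Human lymphoma Ramos cells, expanded to exponential growth in RPMI 1640 plus 10% (v/v) fetal calf serum under humidified 5% CO2. Seeded cells were treated with compounds at the indicated concentrations, 37 °C, 24 h. Viability was measured from the cellular ATP level with the CellTiter-Glo kit.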

A further test deals with NCI-H1975. Nature of the test: Cytotoxicity against human NCI-H1975 cells assessed as decrease in cell viability after 72 hrs by CellTiter-Glo assay. To be noted: NCI-H1975, 72 h. The class given is functional, cell-based. Put shortly: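 NSCLC H1975 cells grown to exponential phase in RPMI 1640 with 10% (v/v) fetal calf serum, humidified 5% CO2. Seeded cells were exposed to compounds at the indicated concentrations for 72 h at 37 °C. Viability was read as the ATP level in living cells (CellTiter-Glo).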

`CO[C@@H]1CC(=O)C2=CCCC3(Oc4cccc5cccc(c45)O3)[C@@H]2[C@@H]1O`: the IC50 in the test with Ramos came out at 0.461 µM; with NCI-H1975, 10.2 µM. With `O=C1C=C[C@@H](O)[C@@H]2C1=CCCC21Oc2cccc3cccc(c23)O1`, the IC50 is 0.048 µM in the test on Ramos and 1.17 µM in the test with NCI-H1975.

On to `O=C1C2=CCCC3(Oc4cccc5cccc(c45)O3)[C@@H]2[C@H](O)[C@@H]2O[C@H]12`, for which the IC50 stood at 18 µM with Ramos and 7.3 µM in the test with NCI-H1975.

In the case of `O=C1C=C[C@]2(Oc3cccc4c(O)ccc(c34)O2)c2ccccc21`, the values for the IC50 in the test on Ramos and in the test on NCI-H1975 were 15 µM and over 100 µM, respectively. The like results for `O=C1CC[C@]23Oc4ccc(O)c5c4[C@@](C=CC5=O)(Oc4cccc1c42)O3` were, in that order, 82.9 µM and over 100 µM. For `CC(=O)O[C@@H]1C=CC(=O)C2=CCCC3(Oc4cccc5cccc(c45)O3)[C@@H]21` the same measures were 0.018 µM and 0.252 µM. Turning to `CO[C@H]1CCC2(Oc3cccc4cccc(c34)O2)C2=C1C(=O)C=CC2=O`, the values for the IC50 in the test with Ramos and with NCI-H1975 were 31.7 µM and over 100 µM, respectively.

`O[C@H]1[C@@H]2[C@H]([C@@H](O)CCC23Oc2cccc4cccc(c24)O3)[C@@H](O)C[C@@H]1O`: the IC50 with Ramos and with NCI-H1975 was over 100 µM in each case. Turning to `Oc1cccc2c1[C@@H](O)CCC21Oc2cccc3cccc(c23)O1`, the IC50 with Ramos and in the test with NCI-H1975 was over 100 µM throughout.

As to `O=C1CCC(O)c2cccc(O)c21` (stereo unspecified) [4,8-DIHYDROXY-1-TETRALONE], the IC50 in the test on Ramos was 23.1 µM; in the test with NCI-H1975 it was 50 µM. On to `CN(C)C/C=C/C(=O)Nc1cc2c(Nc3ccc(F)c(Cl)c3)ncnc2cc1O[C@H]1CCOC1` [AFATINIB], for which, in the test with NCI-H1975, the IC50 amounted to 1.97 µM. Regarding `C=CC(=O)N1CCC[C@@H](n2nc(-c3ccc(Oc4ccccc4)cc3)c3c(N)ncnc32)C1` [IBRUTINIB], in the test on Ramos, the IC50 is 28.7 µM. As to `O=C1CCC2(Oc3cccc4cccc(c34)O2)c2cccc(O)c21` [PALMARUMYCIN CP2], the IC50 with Ramos is 18 µM; in the test on NCI-H1975, over 100 µM. The like results for `O=C1CCC2(Oc3cccc4cccc(c34)O2)c2c(O)ccc(O)c21` [PALMARUMYCIN CP17] were, in that order, 33.1 µM and over 100 µM.
